This note sets out measurements from ChEMBL document CHEMBL1833818, “Synthesis of phenanthroindolizidine alkaloids and evaluation of their antitumor activities and toxicities” (Bioorg Med Chem Lett, 2011).

Data set [1] deals with HCT-116. Nature of the data set: Antitumor activity against human HCT116 cells xenografted in nude mouse assessed as tumor growth inhibition at 100 mg/kg, ip administered 10 times on days 1 to 5 and 8 to 12 measured on day 21 post-implantation relative to control. The class given is functional. Conditions: HCT-116, ip, 504 h, route intraperitoneal, read-out: GI. The method in brief: (§1)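 HCT116 cells (2 × 10⁶/mouse) implanted s.c. in 6-week-old male nude mice; groups of 5 formed when estimated tumor volume reached about 100 mm³ (day 0). Dosing i.p. on days 1–5 and 8–12. Tumors excised and weighed day 21 after inoculation; inhibition rate (%) = [1 − mean tumor weight treated/mean tumor weight control] × 100.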
Background: Xenograft models place foreign cells or tissue in a host animal.

Data set [2] deals with HCT-116. As to the kind of experiment: Cytotoxicity against human HCT116 cells after 96 hrs by […] assay. It is filed as functional, cell-based. Conditions: HCT-116, 96 h. The method in brief:
(§2)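 Exponentially growing cells seeded at 10³ cells/well; serially diluted compounds added next day, 96 h exposure. Tetrazolium reagent (2-(2-methoxy-4-nitrophenyl)-3-(4-nitrophenyl)-5-(2,4-disulfophenyl)-2H-tetrazolium) added, 1 h at 37 °C, absorbance 450 nm. IC50 = concentration inhibiting growth 50% versus solvent-treated cells.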

The test system of the next data set is HT-29. As to the kind of experiment: Cytotoxicity against human HT-29 cells after 96 hrs by […] assay. The class given is functional, cell-based. Conditions: HT-29, 96 h. The method in brief: as §2
A further data set deals with A549. As to the kind of experiment: Cytotoxicity against human A549 cells after 96 hrs by […] assay. The class given is functional, cell-based. To be noted: A549, 96 h. The method in brief: as §2
Data set [3] deals with Mus musculus. As to the kind of experiment: Toxicity in human HCT116 cells xenografted nude mouse assessed as mortality at 100 mg/kg, ip. It is filed as organism-based, HCT-116. Further details: dose 100 mg/kg, route intraperitoneal. To be noted: in vivo. The method in brief:
(§3)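 HCT116 cells, 2 × 10⁶ per mouse, implanted s.c. in 6-week-old male nude mice. Mice were grouped 5 per group once the estimated tumour volume reached about 100 mm³ (day 0). Samples were given i.p. 10 times, on days 1–5 and 8–12. Tumours were excised and weighed on day 21 after inoculation. Mortality was recorded per group.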

Data set [4] is described as follows: Antitumor activity against mouse Meth-A cells xenografted in BALB/c mouse assessed as tumor growth inhibition at 100 mg/kg, iv administered on day 1, 5, 9 and measured on day 21 post-implantation relative to control. The class given is functional. To be noted: read-out: GI. The method in brief:
(§4)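 Meth A sarcoma cells (2.5 × 10⁵/mouse) inoculated s.c. into 7-week-old male BALB/c mice, 5 per group; i.v. injection on days 1, 5 and 9. Tumors excised and weighed on day 21 post-inoculation; inhibition rate (%) = [1 − mean tumor weight treated/mean tumor weight control] × 100. Mortality also recorded.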

Data set [5] relates to Mus musculus. Nature of the data set: Toxicity in human HCT116 cells xenografted nude mouse assessed as mortality at 135 mg/kg, ip. On the set-up: dose 135 mg/kg, route intraperitoneal. It is filed as organism-based, HCT-116. Conditions: in vivo. The method in brief: as §3
A short description of data set [6]: Antitumor activity against mouse Meth-A cells xenografted in BALB/c mouse assessed as tumor growth inhibition at 50 mg/kg, iv administered on day 1, 5, 9 and measured on day 21 post-implantation relative to control. Conditions: read-out: GI. It is filed as functional. The method in brief: as §4
The subject of data set [7] is Mus musculus. As to the kind of experiment: Toxicity in mouse Meth-A cells xenografted BALB/c mouse assessed as mortality at 100 mg/kg, iv. The class given is organism-based. Further details: dose 100 mg/kg, route intravenous. To be noted: in vivo. The method in brief: (§5)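 Meth A sarcoma cells, 2.5 × 10⁵ per mouse, inoculated s.c. into 7-week-old male BALB/c mice, 5 per group. Samples were injected i.v. on days 1, 5 and 9. Tumours were excised and weighed on day 21 after inoculation. Mortality was recorded per group as deaths/5.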

The test system of data set [8] is HCT-116. Nature of the data set: Antitumor activity against human HCT116 cells xenografted in nude mouse assessed as tumor growth inhibition at 135 mg/kg, ip administered 10 times on days 1 to 5 and 8 to 12 measured on day 21 post-implantation relative to control. It is filed as functional. Conditions: HCT-116, ip, 504 h, route intraperitoneal, read-out: GI. The method in brief: as §1

Data set [9] concerns Mus musculus. As to the kind of experiment: Toxicity in mouse Meth-A cells xenografted BALB/c mouse assessed as mortality at 50 mg/kg, iv. It is filed as organism-based. On the set-up: dose 50 mg/kg, route intravenous. To be noted: in vivo. The method in brief: as §5
In data set [10] the test system is Mus musculus. As to the kind of experiment: Toxicity in human HCT116 cells xenografted nude mouse assessed as mortality at 200 mg/kg, ip. It is filed as organism-based, HCT-116. Further details: dose 200 mg/kg, route intraperitoneal. Conditions: in vivo. The method in brief: as §3
Data set [11] in a line: Toxicity in human HCT116 cells xenografted nude mouse assessed as mortality at 6.25 mg/kg, ip. It is filed as organism-based, HCT-116. On the set-up: dose 6.25 mg/kg, route intraperitoneal. Conditions: in vivo, read-out: Activity. The method in brief: as §3
A short description of data set [12]: Antitumor activity against mouse Meth-A cells xenografted in BALB/c mouse assessed as tumor growth inhibition at 25 mg/kg, iv administered on day 1, 5, 9 and measured on day 21 post-implantation relative to control. To be noted: read-out: GI. It is filed as functional. The method in brief: as §4
The subject of data set [13] is HCT-116. Nature of the data set: Antitumor activity against human HCT116 cells xenografted in nude mouse assessed as tumor growth inhibition at 200 mg/kg, ip administered 10 times on days 1 to 5 and 8 to 12 measured on day 21 post-implantation relative to control. The class given is functional. To be noted: HCT-116, ip, 504 h, route intraperitoneal, read-out: GI. The method in brief: as §1

Data set [14] deals with Mus musculus. As to the kind of experiment: Toxicity in mouse Meth-A cells xenografted BALB/c mouse assessed as mortality at 25 mg/kg, iv. The class given is organism-based. On the set-up: dose 25 mg/kg, route intravenous. Conditions: in vivo. The method in brief:
as §5

The term IC50 denotes the concentration at which inhibition is half-maximal. Read a low IC50 as inhibition by little substance. For the molecule `COc1cc2c3c(c4ccccc4c2cc1OC)C[C@@H]1CCCN1C3`, the inhibition in vivo at 100 mg/kg in the data set with HCT-116 [1] came to 21%. Moreover, the IC50 in the data set on HCT-116 [2] stood at 49.6 nM; in the data set on HT-29 it was 57.1 nM; in the data set with A549 it was 48.9 nM. Moreover, in the data set with Mus musculus [3], the Activity result is “Non-toxic”.
On to `COc1cc2c3c(c4ccc(O)cc4c2cc1OC)C[C@H]1CCCN1C3`, for which the IC50 is 59.9 nM in the data set on HCT-116 [2], 158 nM with HT-29 and 58.2 nM in the data set on A549.
On to `COc1cc2c3c(c4ccc(O)cc4c2cc1OC)[C@H](O)[C@H]1CCCN1C3`, for which the IC50 in the data set on HCT-116 [2] was 671 nM; in the data set on HT-29, 935 nM; in the data set with A549, 818 nM.
Turning to `COc1cc2c3c(c4cccc(O)c4c2cc1OC)C[C@@H]1CCCN1C3`, the IC50 in the data set on HCT-116 [2] is 4.7 nM; in the data set on HT-29 it was 452 nM; with A549, 5.5 nM.
On to `COc1cc2c3c(c4ccc(O)cc4c2cc1OC)[C@@H](O)[C@@H]1CCCN1C3`, for which the figures for the IC50 in the data set with HCT-116 [2], with HT-29 and with A549 were 44.4 nM, 53.6 nM and 52.3 nM, respectively.
For the molecule `COc1cc2c3c(c4ccc(O)cc4c2cc1OC)[C@@H](O)[C@H]1CCCN1C3`, the IC50 in the data set on HCT-116 [2] amounted to 32.4 nM; in the data set on HT-29, 37 nM; with A549, 30.6 nM.
For `CCc1ccc2c3c(c4cc(OC)c(OC)cc4c2c1)CN1CCC[C@H]1C3` the same measures were 403 nM, 484 nM and 441 nM.
With `CCc1c2c(nc3ccc(OC(=O)N4CCC(N5CCCCC5)CC4)cc13)-c1cc3c(c(=O)n1C2)COC(=O)[C@]3(O)CC.Cl`, in data set [4], the inhibition in vivo at 100 mg/kg came out at 78.3%. Also, the Activity result with Mus musculus [5], in the data set on Mus musculus [7] and in the data set with Mus musculus [9] was “Non-toxic” each time. Also, in [6], the inhibition in vivo at 50 mg/kg is 46.2%. For the same molecule, the inhibition in vivo at 135 mg/kg in the data set with HCT-116 [8] was found to be 77%.
In the case of `COc1cc2c3c(c4cc(O)ccc4c2cc1OC)C[C@@H]1CCCN1C3`, the figures for the IC50 with HCT-116 [2], with HT-29 and with A549 were 23.5 nM, 32.1 nM and 21.6 nM, respectively.
In the case of `COc1cc2c3c(c4ccc(F)cc4c2cc1OC)C[C@@H]1CCCN1C3`, in the data set on HCT-116 [1], the inhibition in vivo at 100 mg/kg turned out to be 30.7%. Besides, the Activity entry in the data set on Mus musculus [10] is given as “Toxic”; in the data set with Mus musculus [3], “Non-toxic”. For the same molecule, the IC50 with HCT-116 [2] was 48.1 nM; in the data set on HT-29 it was 58.9 nM; in the data set with A549, 51 nM. Further, the mortality in data set [11] was 10%.
On to `COc1cc2c3c(c4ccc(O)cc4c2cc1OC)C[C@@H]1CCCN1C3`, for which the inhibition in vivo at 100 mg/kg in the data set on HCT-116 [1] was determined as 35.7%. Besides, the Activity result in the data set with Mus musculus [10], with Mus musculus [3], in the data set on Mus musculus [14] and in the data set with Mus musculus [9] was “Non-toxic” throughout. Besides, the IC50 with HCT-116 [2] was found to be 0.5 nM; in the data set with HT-29 it was 1.8 nM; in the data set with A549, 0.6 nM. The inhibition in vivo at 25 mg/kg in data set [12] came to 46.9%. The inhibition in vivo at 50 mg/kg in data set [6] was determined as 70.8%. For the same molecule, the inhibition in vivo at 200 mg/kg in the data set with HCT-116 [13] was found to be 48.7%.
On to `COc1cc2c3c(c4ccc(O)cc4c2cc1OC)[C@H](O)[C@@H]1CCCN1C3` [TYLOPHORIDICINE E], for which the IC50 in the data set on HCT-116 [2] is 1.3 nM; in the data set with HT-29 it was 2.9 nM; in the data set on A549, 2.7 nM. For the same molecule, the inhibition in vivo at 25 mg/kg in data set [12] turned out to be 30.6%. For the same molecule, the Activity entry was “Non-toxic” in the data set with Mus musculus [14] and “Toxic” in the data set on Mus musculus [9].
In the case of `COc1cc2c3c(c4ccc(OC(C)=O)cc4c2cc1OC)C[C@@H]1CCCN1C3`, the Activity entry in the data set on Mus musculus [10] is listed as “Non-toxic”. The IC50 in the data set with HCT-116 [2] came out at 2 nM; in the data set on HT-29, 3.5 nM; in the data set on A549, 2.8 nM. Also, the inhibition in vivo at 200 mg/kg in the data set on HCT-116 [13] came out at 34.7%.
As to `COc1ccc2c3c(c4cc(OC)c(OC)cc4c2c1)CN1CCC[C@H]1C3`, the IC50 in the data set on HCT-116 [2] stood at 41.7 nM; in the data set with HT-29, 45.1 nM; in the data set with A549, 43.8 nM.
Turning to `Oc1ccc2c3c(c4cc5c(cc4c2c1)OCO5)CN1CCC[C@H]1C3`, the figures for the IC50 in the data set with HCT-116 [2], with HT-29 and in the data set with A549 were 377 nM, 879 nM and 392 nM, respectively.
For `CCOc1cc2c3c(c4ccc(O)cc4c2cc1OCC)C[C@@H]1CCCN1C3`, the IC50 in the data set with HCT-116 [2] is 38.8 nM; with HT-29 it was 80.5 nM; in the data set on A549, 42.2 nM.
